Screening results as filed in PubChem.
KCC2 mod – KCC2 cotransporter modulators, thallium flux, primary screen, cell-based, HEK293 KCC2, FluoZin-2 fluorescence, MLSMR; actives 2.2% (n = 190,000); B-score of Tl+ flux slope (higher = more flux/activation; lower = inhibition) at 10 µM; KCC2 cells, thallium flux FluoZin-2 fluorescence; Solute carrier family 12 member 5 (Homo sapiens), Q9H2X9; AID 1456, 2008;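 active = thallium flux slope and its plate-corrected score both differing from the plate sample mean at a set confidence after two filtering rounds, in either direction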;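 also: slope of fluorescence scaled to starting intensity during 10 to 20 s after thallium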
Target sequence (Q9H2X9 whole entry, looked up): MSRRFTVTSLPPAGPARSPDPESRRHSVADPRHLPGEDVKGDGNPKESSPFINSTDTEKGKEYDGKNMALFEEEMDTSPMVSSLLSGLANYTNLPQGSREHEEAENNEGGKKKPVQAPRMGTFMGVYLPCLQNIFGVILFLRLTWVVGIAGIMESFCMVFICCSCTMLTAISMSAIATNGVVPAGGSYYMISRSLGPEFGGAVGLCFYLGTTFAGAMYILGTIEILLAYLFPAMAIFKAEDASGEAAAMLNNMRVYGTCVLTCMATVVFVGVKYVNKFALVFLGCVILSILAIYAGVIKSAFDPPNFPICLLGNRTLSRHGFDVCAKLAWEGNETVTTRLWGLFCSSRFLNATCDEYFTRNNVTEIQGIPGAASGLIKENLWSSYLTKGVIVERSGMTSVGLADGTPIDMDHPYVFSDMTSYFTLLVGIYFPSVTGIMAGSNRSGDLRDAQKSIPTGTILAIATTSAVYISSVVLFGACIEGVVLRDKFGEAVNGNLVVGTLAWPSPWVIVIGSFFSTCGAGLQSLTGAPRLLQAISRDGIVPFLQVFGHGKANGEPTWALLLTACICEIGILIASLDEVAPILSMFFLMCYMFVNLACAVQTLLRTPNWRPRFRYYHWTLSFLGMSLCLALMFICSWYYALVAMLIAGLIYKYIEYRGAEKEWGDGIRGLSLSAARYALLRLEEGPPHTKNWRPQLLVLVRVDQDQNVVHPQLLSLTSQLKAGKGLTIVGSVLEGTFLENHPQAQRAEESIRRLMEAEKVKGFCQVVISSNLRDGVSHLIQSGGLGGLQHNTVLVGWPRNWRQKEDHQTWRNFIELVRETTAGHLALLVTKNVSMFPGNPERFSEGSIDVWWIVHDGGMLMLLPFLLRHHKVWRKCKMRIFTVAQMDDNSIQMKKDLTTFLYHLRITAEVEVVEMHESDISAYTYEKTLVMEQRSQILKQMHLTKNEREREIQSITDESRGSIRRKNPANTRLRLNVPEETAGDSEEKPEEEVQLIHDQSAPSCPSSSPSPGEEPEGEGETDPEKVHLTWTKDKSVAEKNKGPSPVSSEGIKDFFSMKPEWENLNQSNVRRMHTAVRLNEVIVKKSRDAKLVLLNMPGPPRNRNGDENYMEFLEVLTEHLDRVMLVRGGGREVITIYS
CHT allo act – CHT positive allosteric modulators, primary screen, cell-based, membrane potential dye, choline EC20; CHT-expressing cells; hits give high values; LV-AA mutant CHT in HEK293 cells; actives 0.49% (n = 310,000); B-score at 10 µM; AID 488977, 2010;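 active = initial fluorescence not abnormally high and integrated response B-score, plate-corrected, over 3 SD above library mean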
Rad51 HR inh – human RAD51 strand exchange inhibitors, primary screen, biochemical, fluorescence | inhibition, % at 10 µM | hRad51 DNA strand exchange, fluorescence dequenching | AID 1385, 2008 | actives 0.085% (n = 200,000) | DNA repair protein RAD51 homolog 1 (Homo sapiens), Q06609;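 active = inhibition above 40% at the single screening dose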;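 also: 0% = DMSO control wells and 100% = blanks with heterologous ssDNA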
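material = hRad51 filaments on single-stranded DNA | reagent = Donor/quencher-labelled 47-bp dsDNA substrate | compound = 10 µM final, single point | schedule = strand-exchange reaction 15 min at room temperature | measured by = fluorescein emission 520 nm, excitation 485 nm | read-out basis = % inhibition versus plate control and blank means | benchmarks = plate controls and plate blanks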
CHT block – inhibitors of human choline transporter CHT | CHT-expressing cells, membrane potential dye, choline response; hits give low values | B-score at 10 µM | actives 0.86% (n = 310,000);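 active = B-score over 3 SD under the library average, and starting fluorescence ratio not unusually high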;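 also: choline stimulus applied at its EC90 after an EC20 pre-addition; B-score computed on integrated fluorescence ratio after choline addition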
KCC2 sec1 – KCC2 modulators in sodium-free buffer, confirmation, cell-based, HEK293 KCC2, thallium flux, secondary assay. shares compounds with KCC2 mod. FluoZin2 fluorescence; hits give high values. normalised thallium flux (F/F0 slope) at 10 µM. actives 15% (n = 3,700). AID 1713, 2009;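 active = thallium flux slope above the same plate's solvent-only control mean plus 3 SD; inconclusive = the two replicate wells disagree; inactive = no significant difference from solvent-only control wells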
KCC2 bumet counter – thallium flux persisting under bumetanide in KCC2 cells, confirmation, counter-screen for KCC2 modulator project, cell-based, HEK293 KCC2, FluoZin2, secondary assay 3 | shares compounds with KCC2 mod | HEK293-KCC2 + bumetanide/ouabain; hits give high values | normalized thallium flux at 10 µM | actives 49% (n = 3,700) | AID 1714, 2009;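 active = thallium entry rate above the same plate's blocked-transporter control wells by more than 3 SD; inconclusive = the two repeat wells disagree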;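 also: raw slope of fluorescence over initial fluorescence between 10 and 20 s after thallium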
KCC2 secondary2 – KCC2 modulators without ouabain present, confirmation, cell-based, HEK293 KCC2, thallium flux, FluoZin2, secondary assay 2; shares compounds with KCC2 mod; actives 23% (n = 3,700); thallium flux FluoZin2 fluorescence; actives lie on both sides; F/F0 rise rate, 10–20 s post-thallium; normalized thallium flux at 10 µM;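 active = thallium flux slope more than 3 SD above or below the plate's solvent-only control mean, mostly below; inconclusive = the two repeat wells disagreed; inactive = no significant shift from solvent-only controls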;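 also: raw slope with 0.1% DMSO as baseline and bumetanide as block control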
HEK counter1 – thallium flux modulation in parental HEK cells, confirmation, counter-screen for KCC2 modulator project, cell-based, counterscreen 1. shares compounds with KCC2 mod. HEK293 parental cells, thallium flux FluoZin2, ouabain; baseline-ratio fluorescence slope, 10–20 s after thallium. thallium flux rate (normalised fluorescence) at 10 µM. actives 46% (n = 3,700). AID 1716, 2009;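 active = thallium flux rate significantly above the same plate's solvent-only control wells, beyond their mean plus 3 SD; inconclusive = the two replicate wells gave conflicting results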
KCC2 retest ouab – KCC2 inhibitors and activators, ouabain retest, confirmation, HEK-KCC2 cells | shares compounds with KCC2 mod | HEK293-KCC2, thallium flux FluoZin2 fluorescence; bidirectional: low = inhibitor, high = activator | raw Tl+ flux slope (below DMSO = inhibition, above = activation) at 10 µM | actives 48% (n = 3,700) | AID 1717, 2009;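 active = thallium flux slope beyond 3 SD from same-plate DMSO control mean in most replicates, usually higher, sometimes lower; inconclusive = repeat tests gave conflicting results; inactive = no significant difference from controls in most replicates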;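 also: slope of initial-normalized fluorescence between seconds 10 and 20 after thallium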
HEK293 Tl flux2 – native HEK Tl+ uptake effects, second counter-screen – HEK cells, counterscreen 2, counter-screen for KCC2 modulator project, confirmation; shares compounds with KCC2 mod; HEK293 parental, thallium flux FluoZin-2 fluorescence slope; actives 33% (n = 3,700); thallium flux slope at 10 µM;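 active = thallium flux slope above the same plate's solvent-control mean plus 3 SD in both duplicate wells; inconclusive = duplicate wells that disagreed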;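 also: run without ouabain in cells lacking the KCC2 cotransporter; slope of fluorescence scaled to its starting value between 10 and 20 s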
* = called active by the depositor; i = inactive; ? = inconclusive; . = no result given. An excerpt weighted towards active compounds, which were near 2.6% of everything screened.

SMILES | KCC2 mod | CHT allo act | Rad51 HR inh | CHT block | KCC2 sec1 | KCC2 bumet counter | KCC2 secondary2 | HEK counter1 | KCC2 retest ouab | HEK293 Tl flux2
CCOC(=O)c1nc2ccccc2c(=O)[nH]1 | . | i | -24.4 | i | . | . | . | . | . | .
Cc1cc(C)c2nc(N3CCC(C(=O)N4CCCC4)CC3)sc2c1 | . | i | -6.6 | i | ? | 0.00573 | 0.0339 | 0.00408 | 0.0148* | 0.0113
Cc1cc(Cl)cc(Cl)c1OCCOc1cccc2cccnc12 | -6.98* | i | 14.4 | i | 0.00571 | 0.00449 | 0.0292 | 0.00807 | 0.0178 | 0.0115
CCNC(=S)N=Nc1c(O)[nH]c2ccc([N+](=O)[O-])cc12 | 5.05* | i | 8.5 | i | 0.00969 | 0.0222* | 0.0313 | 0.013* | 0.0258 | ?
COc1ccc(C(=O)C2CCCN(Cc3cccn3-c3ccccn3)C2)c(OC)c1 (stereo not drawn) | -0.634 | i | -1.1 | i | . | . | . | . | . | .
CC(=O)c1cccc(NC(=S)NC(=O)c2ccc(Cl)cc2)c1 | 5.49* | i | 11.5 | i | 0.00588 | 0.0156* | 0.0314 | 0.0109* | ? | ?
CCCNC(=O)c1ccccc1NC(=O)COc1ccc(OC)cc1 | 6.48* | i | -9.4 | i | 0.009 | ? | 0.0328 | 0.00802 | 0.0212 | 0.0111
Cc1ccc(-n2nc(C)c(NS(=O)(=O)c3ccccc3)c2C)cc1C | . | i | -5.9 | i | . | . | . | . | . | .
O=C(Nc1nnc(-c2ccco2)o1)c1cccc(Cl)c1 | 23.5* | i | 1.7 | i | 0.0193* | 0.0628* | 0.0339 | 0.034* | 0.0488* | 0.0146*
COc1ccc(-c2csc(NC(=O)c3ccccc3NS(=O)(=O)c3ccc(F)c(F)c3)n2)cc1 | -4.55* | i | -11.2 | -8.39* | 0.00524* | 0.0111* | 0.033 | ? | 0.0112* | 0.0115
Cc1c(Cl)cccc1NC(=S)NNc1ncc(C(F)(F)F)cc1Cl | 5.5* | i | -11.8 | -5.27* | 0.0061 | 0.0488* | ? | 0.0178* | 0.0384* | 0.0206*
Cc1ccc(OCC(=O)NNC(=O)CSc2ncnc3sc(C)c(C)c23)cc1 | 12.6* | i | -2.0 | i | 0.0117 | 0.0157* | 0.035 | 0.02* | 0.0287* | 0.0132*
CC1CC2(CCCCC2)N2C(=O)C(=O)c3cccc1c32 (stereo not drawn) | -2.22 | i | 3.9 | i | . | . | . | . | . | .
Cc1cc(=O)n2[nH]c(SCc3c(F)cccc3Cl)nc2n1 | . | i | . | i | . | . | . | . | . | .
O=C(NCCCN1CCOCC1)c1ccccc1 | -0.352 | i | 3.9 | i | . | . | . | . | . | .
Oc1c(N=NC(=S)Nc2ccccc2F)c2ccccc2n1Cc1ccccc1F | 11.2* | i | . | i | 0.00553 | 0.034* | 0.0337 | 0.0117* | 0.0255* | ?
CCCn1c(CN(C)Cc2ccccc2)nc2c1c(=O)n(C)c(=O)n2C | 0.758 | i | 7.4 | i | . | . | . | . | . | .
CC(/C=C/C=C/c1ccccc1)=N\NC(=O)c1cccnc1 | -1.14 | i | -7.1 | i | . | . | . | . | . | .
